Measured values from ChEMBL document CHEMBL3804761, “Synthesis of a stable and orally bioavailable englerin analogue” (Bioorg Med Chem Lett, 2016).

What was measured:
Format in all cases: functional
U-251 = experiment: Growth inhibition of human U251 cells assessed as cell growth at 10 uM incubated for 48 hrs by sulforhodamine B assay relative to control; conditions: U-251, 48 h, read-out: Activity
Method in brief: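 NCI 60-cell line standard protocol, one-dose screen: single final concentration 10 µM, 2-day drug exposure, sulforhodamine B (SRB) endpoint; read-out is growth percent relative to untreated control.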

Malme-3M = experiment: Growth inhibition of human MALME-3M cells assessed as cell growth at 10 uM incubated for 48 hrs by sulforhodamine B assay relative to control; conditions: read-out: Activity
Method in brief: (§1)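 Run in the standard NCI 60-cell-line screen. Cells were exposed to drug for two days, and the read-out was sulforhodamine B staining. Compound was tested at a single final concentration of 10 µM in every line, and results are reported as growth percent.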

M14 [1] = experiment: Growth inhibition of human M14 cells assessed as cell growth at 10 uM incubated for 48 hrs by sulforhodamine B assay relative to control; conditions: M14, 48 h, read-out: Activity; method in brief: as §1
SK-MEL-28 = experiment: Growth inhibition of human SK-MEL-28 cells assessed as cell growth at 10 uM incubated for 48 hrs by sulforhodamine B assay relative to control; conditions: SK-MEL-28, 48 h, read-out: Activity; method in brief: as §1
[2] = Growth inhibition of human OVCAR3 cells assessed as cell growth at 10 uM incubated for 48 hrs by sulforhodamine B assay relative to control; conditions: OVCAR-3, 48 h, read-out: Activity; method in brief: as §1
[3] = Growth inhibition of human OVCAR8 cells assessed as cell growth at 10 uM incubated for 48 hrs by sulforhodamine B assay relative to control; conditions: OVCAR-8, 48 h, read-out: Activity; method in brief: as §1
[4] = Growth inhibition of human Hs 578T cells assessed as cell growth at 10 uM incubated for 48 hrs by sulforhodamine B assay relative to control; conditions: read-out: Activity
[5] = Growth inhibition of human HOP62 cells incubated for 48 hrs by sulforhodamine B assay; conditions: HOP-62, 48 h
Method in brief: (§2)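 NCI 60-cell-line panel, standard protocol. Cells exposed to compound for two days, growth read by sulforhodamine B staining. Tested at five 10-fold dilutions, top concentration 100 µM, to give dose-response curves.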

NCI-H226 [6] = experiment: Growth inhibition of human NCI-H226 cells incubated for 48 hrs by sulforhodamine B assay; conditions: NCI-H226, 48 h; method in brief: as §2
NCI-H23 = experiment: Growth inhibition of human NCI-H23 cells incubated for 48 hrs by sulforhodamine B assay; conditions: NCI-H23, 48 h; method in brief: as §2
[7] = Growth inhibition of human HCC2998 cells incubated for 48 hrs by sulforhodamine B assay; conditions: HCC 2998, 48 h; method in brief: as §2
[8] = Growth inhibition of human HCT116 cells incubated for 48 hrs by sulforhodamine B assay; conditions: HCT-116, 48 h; method in brief: as §2
[9] = Growth inhibition of human SF295 cells incubated for 48 hrs by sulforhodamine B assay; conditions: SF-295, 48 h; method in brief: as §2
[10] = Growth inhibition of human SNB75 cells incubated for 48 hrs by sulforhodamine B assay; conditions: SNB-75, 48 h
Method in brief: (§3)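 Tested in the standard NCI 60-cell-line protocol with two-day drug exposure and a sulforhodamine B endpoint. Compounds were first screened at a single final concentration of 10 µM, reported as growth percent. They were then run as five 10-fold dilutions starting from a high concentration of 100 µM to give dose-response curves.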

M14 [11] = experiment: Growth inhibition of human M14 cells incubated for 48 hrs by sulforhodamine B assay; conditions: M14, 48 h; method in brief: as §2
MDA-MB-435 = experiment: Growth inhibition of human MDA-MB-435 cells incubated for 48 hrs by sulforhodamine B assay; conditions: MDA-MB-435, 48 h; method in brief: as §2
[12] = Growth inhibition of human OVCAR5 cells incubated for 48 hrs by sulforhodamine B assay; conditions: OVCAR-5, 48 h; method in brief: as §2
[13] = Growth inhibition of human SKOV3 cells incubated for 48 hrs by sulforhodamine B assay; conditions: SK-OV-3, 48 h; method in brief: as §3
786-0 = experiment: Growth inhibition of human 786-0 cells incubated for 48 hrs by sulforhodamine B assay; conditions: 786-0, 48 h; method in brief: as §2
A498 = experiment: Growth inhibition of human A498 cells incubated for 48 hrs by sulforhodamine B assay; conditions: A498, 48 h
[14] = Growth inhibition of human Hs 578T cells incubated for 48 hrs by sulforhodamine B assay
[15] = Growth inhibition of human HOP92 cells assessed as cell growth at 10 uM incubated for 48 hrs by sulforhodamine B assay relative to control; conditions: HOP-92, 48 h, read-out: Activity
Method in brief: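 Single-dose screen in the NCI 60-cell-line panel at one final concentration of 10 µM. Two-day drug exposure with a sulforhodamine B endpoint. Values are growth percent for each cell line.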

NCI-H226 [16] = experiment: Growth inhibition of human NCI-H226 cells assessed as cell growth at 10 uM incubated for 48 hrs by sulforhodamine B assay relative to control; conditions: NCI-H226, 48 h, read-out: Activity; method in brief: as §1
NCI-H460 = experiment: Growth inhibition of human NCI-H460 cells assessed as cell growth at 10 uM incubated for 48 hrs by sulforhodamine B assay relative to control; conditions: NCI-H460, 48 h, read-out: Activity; method in brief: as §1
[17] = Growth inhibition of human COLO205 cells assessed as cell growth at 10 uM incubated for 48 hrs by sulforhodamine B assay relative to control; conditions: COLO 205, 48 h, read-out: Activity; method in brief: as §1
[18] = Growth inhibition of human HCT15 cells assessed as cell growth at 10 uM incubated for 48 hrs by sulforhodamine B assay relative to control; conditions: HCT-15, 48 h, read-out: Activity; method in brief: as §1

CC(C)[C@@]12C[C@@H](NC(=O)CO)[C@@](C)(O1)[C@@H]1CC[C@@H](C)[C@H]1[C@@H]2OC(=O)/C=C/C1CCCCC1
growth at 10 µM (U-251): 98.1%
growth at 10 µM (Malme-3M): 109%
growth at 10 µM (M14 [1]): 104%
growth at 10 µM (SK-MEL-28): 98.9%
growth at 10 µM [2]: 110%
growth at 10 µM [3]: 107%
growth at 10 µM [4]: 73%
GI50 [5]: > 44.7 µM
LC50 [5]: > 44.7 µM
TGI ([5]; read-out: pTGI (converted)): > 44.7 µM
GI50 (NCI-H226 [6]): > 44.7 µM
LC50 (NCI-H226 [6]): > 44.7 µM
TGI (NCI-H226 [6]; read-out: pTGI (converted)): > 44.7 µM
GI50 (NCI-H23): > 44.7 µM
LC50 (NCI-H23): > 44.7 µM
TGI (NCI-H23; read-out: pTGI (converted)): > 44.7 µM
GI50 [7]: > 44.7 µM
LC50 [7]: > 44.7 µM
TGI ([7]; read-out: pTGI (converted)): > 44.7 µM
GI50 [8]: > 44.7 µM
LC50 [8]: > 44.7 µM
TGI ([8]; read-out: pTGI (converted)): > 44.7 µM
GI50 [9]: > 44.7 µM
LC50 (concentration causing 50% net cell kill) [9]: > 44.7 µM
TGI ([9]; read-out: pTGI (converted)): > 44.7 µM
GI50 [10]: > 44.7 µM
LC50 [10]: > 44.7 µM
TGI ([10]; read-out: pTGI (converted)): > 44.7 µM
GI50 (M14 [11]): > 44.7 µM
LC50 (M14 [11]): > 44.7 µM
TGI (M14 [11]; read-out: pTGI (converted)): > 44.7 µM
GI50 (MDA-MB-435): > 44.7 µM
LC50 (MDA-MB-435): > 44.7 µM
TGI (MDA-MB-435; read-out: pTGI (converted)): > 44.7 µM
GI50 [12]: > 44.7 µM
LC50 [12]: > 44.7 µM
TGI ([12]; read-out: pTGI (converted)): > 44.7 µM
GI50 [13]: > 44.7 µM
LC50 [13]: > 44.7 µM
TGI ([13]; read-out: pTGI (converted)): > 44.7 µM
GI50 (786-0): > 44.7 µM
LC50 (786-0): > 44.7 µM
TGI (786-0; read-out: pTGI (converted)): > 44.7 µM
LC50 (A498): > 44.7 µM
GI50 (A498; read-out: GI50): 5.62 µM
GI50 (A498; read-out: pGI50 (converted)): 5.62 µM
TGI (A498; read-out: pTGI (converted)): 21.4 µM
GI50 ([14]; read-out: GI50): 6.17 µM
GI50 ([14]; read-out: pGI50 (converted)): 6.17 µM
CC50 ([14]; read-out: pLC50 (the source's name) (converted)): > 44.7 µM
TGI ([14]; read-out: pTGI (converted)): 18.6 µM
growth at 10 µM [15]: 120%
growth at 10 µM (NCI-H226 [16]): 96.2%
growth at 10 µM (NCI-H460): 103%
growth at 10 µM [17]: 113%
growth at 10 µM [18]: 102%
